In PMC2943143 (Biochemical pharmacology, 2010):
pIC50, pKi: −log10 of the molar value. Values joined by “and” are separate entries in the source; they are usually repeats but may differ in a detail not shown here. Identical values can stand only once. “Also recorded” adds a separate entry of the source.

Assays:
Aminopeptidase N = conditions: read-out: IC50, Aminopeptidase N; cited from earlier work
human pol η = human pol η (Homo sapiens, UniProt Q9Y253); assay: Pol assay, human pol η; format: biochemical
Sequence of human pol η (Q9Y253 whole entry): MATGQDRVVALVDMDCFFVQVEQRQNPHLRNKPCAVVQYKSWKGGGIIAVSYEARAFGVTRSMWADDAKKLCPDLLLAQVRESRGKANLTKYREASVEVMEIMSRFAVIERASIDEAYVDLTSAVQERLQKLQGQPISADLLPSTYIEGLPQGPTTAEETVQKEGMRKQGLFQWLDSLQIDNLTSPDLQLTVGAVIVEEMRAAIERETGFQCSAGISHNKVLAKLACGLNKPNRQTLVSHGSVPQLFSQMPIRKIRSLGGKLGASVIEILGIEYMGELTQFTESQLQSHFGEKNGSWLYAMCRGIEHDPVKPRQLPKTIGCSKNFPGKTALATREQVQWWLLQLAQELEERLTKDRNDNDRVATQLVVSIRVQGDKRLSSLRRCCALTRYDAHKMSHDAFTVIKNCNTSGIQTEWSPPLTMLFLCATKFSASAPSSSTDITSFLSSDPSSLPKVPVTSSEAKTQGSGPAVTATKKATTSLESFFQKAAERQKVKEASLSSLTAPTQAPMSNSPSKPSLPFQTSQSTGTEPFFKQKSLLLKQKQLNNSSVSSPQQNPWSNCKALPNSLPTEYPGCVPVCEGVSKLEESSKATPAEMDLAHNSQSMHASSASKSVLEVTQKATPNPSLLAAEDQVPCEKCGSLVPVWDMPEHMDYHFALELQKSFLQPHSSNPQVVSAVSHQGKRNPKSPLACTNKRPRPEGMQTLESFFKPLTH
Procedure, shortened: (§1)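 Test compound was dissolved in DMSO and sonicated 30 s. It was preincubated with enzyme (0.05 unit final) in 50 mM Tris-HCl pH 7.5, 1 mM DTT, 50% glycerol and 0.1 mM EDTA at 0 °C for 10 min. This was added to each enzyme's standard reaction mix with poly(dA)/oligo(dT)18 (A/T = 2/1) template-primer and dTTP substrate, then incubated at 37 °C for 60 min. Activity is given as % of inhibitor-free control.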

[1] = target: Klenow fragment of E. coli pol I (Escherichia coli, UniProt P00582); assay: Pol assay, Klenow fragment of E. coli pol I; format: biochemical; conditions: supplemental Fig. S1A
Procedure, shortened: as §1

HCV NS3 protease = conditions: read-out: IC50, HCV NS3 protease; cited from earlier work
T7 RNA polymerase = T7 RNA polymerase (Escherichia phage T7, UniProt P00573); assay: T7 RNA polymerase assay; format: biochemical; conditions: highest tested concentration 1 μM, supplemental Fig. S1B
cauliflower pol α = assay: Pol assay, cauliflower pol α; format: biochemical; conditions: supplemental Fig. S1A
Procedure, shortened: as §1

mouse pol ι = mouse pol ι (Mus musculus, UniProt Q6R3M4); assay: Pol assay, mouse pol ι; format: biochemical
Sequence of mouse pol ι (Q6R3M4 whole entry): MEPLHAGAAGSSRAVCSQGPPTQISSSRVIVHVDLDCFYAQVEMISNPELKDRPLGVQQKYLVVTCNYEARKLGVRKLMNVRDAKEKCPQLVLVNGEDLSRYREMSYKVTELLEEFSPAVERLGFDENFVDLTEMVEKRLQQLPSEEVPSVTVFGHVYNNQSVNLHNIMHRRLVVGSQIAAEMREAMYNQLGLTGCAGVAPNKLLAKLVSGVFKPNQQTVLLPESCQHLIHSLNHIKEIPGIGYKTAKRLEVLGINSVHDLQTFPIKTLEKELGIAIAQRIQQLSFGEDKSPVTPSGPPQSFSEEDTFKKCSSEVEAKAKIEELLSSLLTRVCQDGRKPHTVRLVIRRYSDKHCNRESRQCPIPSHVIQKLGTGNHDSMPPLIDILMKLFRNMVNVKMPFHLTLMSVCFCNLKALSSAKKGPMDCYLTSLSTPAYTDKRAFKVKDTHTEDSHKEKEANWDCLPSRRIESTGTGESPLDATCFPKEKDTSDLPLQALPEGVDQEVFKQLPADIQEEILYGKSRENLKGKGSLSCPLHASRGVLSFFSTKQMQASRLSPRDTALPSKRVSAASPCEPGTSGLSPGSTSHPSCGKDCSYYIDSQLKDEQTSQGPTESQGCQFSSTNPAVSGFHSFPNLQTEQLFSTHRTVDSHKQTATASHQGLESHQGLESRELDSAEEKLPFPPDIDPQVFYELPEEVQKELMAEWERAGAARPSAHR
Procedure, shortened: as §1

[2] = target: Angiotensin converting enzyme; conditions: read-out: IC50, Angiotensin converting enzyme; cited from earlier work
[3] = tested on: rat liver microsomal 5 α-reductase; conditions: cited from earlier work
human pol δ = human pol δ (Homo sapiens, UniProt P28340); assay: Pol assay, human pol δ; format: biochemical
Sequence of human pol δ (P28340 whole entry): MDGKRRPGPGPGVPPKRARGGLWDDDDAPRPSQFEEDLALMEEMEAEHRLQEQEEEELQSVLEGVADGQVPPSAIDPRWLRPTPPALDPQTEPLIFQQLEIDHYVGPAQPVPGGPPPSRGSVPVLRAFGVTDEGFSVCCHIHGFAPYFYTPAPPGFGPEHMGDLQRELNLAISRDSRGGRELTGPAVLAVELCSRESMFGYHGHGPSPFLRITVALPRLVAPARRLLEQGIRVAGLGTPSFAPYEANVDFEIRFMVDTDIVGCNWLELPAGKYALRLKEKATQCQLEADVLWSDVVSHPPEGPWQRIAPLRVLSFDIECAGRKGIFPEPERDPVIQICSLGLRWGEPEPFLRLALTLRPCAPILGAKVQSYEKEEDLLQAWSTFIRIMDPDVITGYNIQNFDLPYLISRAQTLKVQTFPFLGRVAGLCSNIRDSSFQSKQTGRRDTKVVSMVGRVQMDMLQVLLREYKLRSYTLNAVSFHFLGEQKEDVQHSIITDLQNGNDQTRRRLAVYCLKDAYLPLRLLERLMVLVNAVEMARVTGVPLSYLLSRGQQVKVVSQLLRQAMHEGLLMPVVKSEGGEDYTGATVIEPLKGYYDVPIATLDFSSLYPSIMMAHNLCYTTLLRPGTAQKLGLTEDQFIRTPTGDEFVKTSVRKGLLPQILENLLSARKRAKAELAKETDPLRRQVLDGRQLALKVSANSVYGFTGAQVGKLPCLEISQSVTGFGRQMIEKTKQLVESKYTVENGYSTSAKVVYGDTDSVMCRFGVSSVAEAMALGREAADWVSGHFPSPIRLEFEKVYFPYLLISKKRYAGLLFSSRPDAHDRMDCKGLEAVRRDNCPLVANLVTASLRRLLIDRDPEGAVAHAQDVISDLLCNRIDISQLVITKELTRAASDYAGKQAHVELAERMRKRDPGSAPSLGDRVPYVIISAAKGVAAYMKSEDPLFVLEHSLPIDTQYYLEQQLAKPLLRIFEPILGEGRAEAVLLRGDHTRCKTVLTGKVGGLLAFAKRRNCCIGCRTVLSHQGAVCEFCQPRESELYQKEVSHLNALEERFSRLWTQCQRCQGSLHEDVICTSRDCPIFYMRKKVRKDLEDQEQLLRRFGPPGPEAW
Procedure, shortened: as §1

H^+, K^+- ATPase = conditions: cited from earlier work
human topoisomerase II = human topoisomerase II (Homo sapiens, UniProt P11388); assay: DNA topoisomerase II assay; format: biochemical; conditions: highest tested concentration 1 μM, supplemental Fig. S1B
Procedure, shortened: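 Topoisomerases I and II were purified from human placenta, and DNase I came from bovine pancreas. Each activity was measured in a standard assay following the supplier's specifications.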

[4] = target: human pol λ (full-length, residues 1–575) (Homo sapiens, UniProt Q9UGP5); assay: Pol assay, full-length human pol λ; format: biochemical; conditions: 100 and 1,000 nM PGG, Fig. 1C
Sequence of human pol λ (full-length, residues 1–575) (Q9UGP5 whole entry, the tested form may be a part): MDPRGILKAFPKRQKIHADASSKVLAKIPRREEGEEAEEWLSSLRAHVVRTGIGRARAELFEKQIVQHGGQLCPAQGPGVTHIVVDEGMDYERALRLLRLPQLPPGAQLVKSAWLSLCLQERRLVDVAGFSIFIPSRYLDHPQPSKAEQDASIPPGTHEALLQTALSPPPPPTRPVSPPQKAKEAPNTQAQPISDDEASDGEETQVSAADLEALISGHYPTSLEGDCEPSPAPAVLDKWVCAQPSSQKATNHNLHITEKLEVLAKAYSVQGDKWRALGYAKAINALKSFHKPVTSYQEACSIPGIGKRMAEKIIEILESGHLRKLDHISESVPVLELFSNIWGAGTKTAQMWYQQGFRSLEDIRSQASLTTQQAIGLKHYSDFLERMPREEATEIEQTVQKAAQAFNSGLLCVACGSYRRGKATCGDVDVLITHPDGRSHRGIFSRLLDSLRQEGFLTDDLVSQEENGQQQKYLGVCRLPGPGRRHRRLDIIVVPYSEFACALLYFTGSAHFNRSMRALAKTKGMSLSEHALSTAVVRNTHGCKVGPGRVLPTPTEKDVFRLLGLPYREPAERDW
Procedure, shortened: as §1

Taq pol = Taq pol (Thermus aquaticus, UniProt P19821); assay: Pol assay, Taq pol; format: biochemical; conditions: supplemental Fig. S1A
Sequence of Taq pol (P19821 whole entry): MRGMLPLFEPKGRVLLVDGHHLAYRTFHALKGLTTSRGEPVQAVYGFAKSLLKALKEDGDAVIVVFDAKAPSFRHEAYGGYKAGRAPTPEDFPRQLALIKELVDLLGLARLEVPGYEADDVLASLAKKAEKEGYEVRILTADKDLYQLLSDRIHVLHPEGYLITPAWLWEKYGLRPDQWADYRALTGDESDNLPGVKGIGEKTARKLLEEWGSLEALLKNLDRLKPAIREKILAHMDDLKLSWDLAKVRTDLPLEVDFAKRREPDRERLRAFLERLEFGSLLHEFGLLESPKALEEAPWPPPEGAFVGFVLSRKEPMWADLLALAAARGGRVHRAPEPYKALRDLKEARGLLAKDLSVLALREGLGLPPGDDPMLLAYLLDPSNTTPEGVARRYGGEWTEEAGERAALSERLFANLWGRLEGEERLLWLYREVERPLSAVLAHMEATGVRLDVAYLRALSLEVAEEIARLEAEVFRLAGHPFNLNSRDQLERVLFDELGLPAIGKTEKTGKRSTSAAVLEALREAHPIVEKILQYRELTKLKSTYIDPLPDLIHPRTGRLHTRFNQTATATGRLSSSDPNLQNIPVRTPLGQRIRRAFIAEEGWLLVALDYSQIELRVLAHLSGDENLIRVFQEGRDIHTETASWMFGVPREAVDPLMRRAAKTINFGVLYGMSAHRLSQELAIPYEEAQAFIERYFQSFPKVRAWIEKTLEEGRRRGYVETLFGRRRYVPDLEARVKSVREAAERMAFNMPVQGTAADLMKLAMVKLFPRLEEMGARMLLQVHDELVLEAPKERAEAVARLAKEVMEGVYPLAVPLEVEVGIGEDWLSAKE
Procedure, shortened: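 Taq polymerase used poly(dA)/oligo(dT)18 (A/T = 2/1) template-primer and dTTP substrate. Test compound in sonicated DMSO was preincubated with enzyme (0.05 unit final) in 50 mM Tris-HCl pH 7.5, 1 mM DTT, 50% glycerol and 0.1 mM EDTA at 0 °C for 10 min. The mixture was then added to standard reaction mix and incubated at 74 °C for 60 min. Activity is given as % of untreated control.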

[5] = target: mouse IMP dehydrogenase (type II) (Mus musculus, UniProt P24547); assay: IMP dehydrogenase assay; format: biochemical; conditions: highest tested concentration 1 μM, supplemental Fig. S1B
human telomerase = human telomerase (Homo sapiens, UniProt O14746); assay: Telomerase assay; format: biochemical; conditions: highest tested concentration 1 μM, supplemental Fig. S1B
T4 pol = T4 pol (Enterobacteria phage T4, UniProt P04415); assay: Pol assay, T4 pol; format: biochemical; conditions: supplemental Fig. S1A
Sequence of T4 pol (P04415 whole entry): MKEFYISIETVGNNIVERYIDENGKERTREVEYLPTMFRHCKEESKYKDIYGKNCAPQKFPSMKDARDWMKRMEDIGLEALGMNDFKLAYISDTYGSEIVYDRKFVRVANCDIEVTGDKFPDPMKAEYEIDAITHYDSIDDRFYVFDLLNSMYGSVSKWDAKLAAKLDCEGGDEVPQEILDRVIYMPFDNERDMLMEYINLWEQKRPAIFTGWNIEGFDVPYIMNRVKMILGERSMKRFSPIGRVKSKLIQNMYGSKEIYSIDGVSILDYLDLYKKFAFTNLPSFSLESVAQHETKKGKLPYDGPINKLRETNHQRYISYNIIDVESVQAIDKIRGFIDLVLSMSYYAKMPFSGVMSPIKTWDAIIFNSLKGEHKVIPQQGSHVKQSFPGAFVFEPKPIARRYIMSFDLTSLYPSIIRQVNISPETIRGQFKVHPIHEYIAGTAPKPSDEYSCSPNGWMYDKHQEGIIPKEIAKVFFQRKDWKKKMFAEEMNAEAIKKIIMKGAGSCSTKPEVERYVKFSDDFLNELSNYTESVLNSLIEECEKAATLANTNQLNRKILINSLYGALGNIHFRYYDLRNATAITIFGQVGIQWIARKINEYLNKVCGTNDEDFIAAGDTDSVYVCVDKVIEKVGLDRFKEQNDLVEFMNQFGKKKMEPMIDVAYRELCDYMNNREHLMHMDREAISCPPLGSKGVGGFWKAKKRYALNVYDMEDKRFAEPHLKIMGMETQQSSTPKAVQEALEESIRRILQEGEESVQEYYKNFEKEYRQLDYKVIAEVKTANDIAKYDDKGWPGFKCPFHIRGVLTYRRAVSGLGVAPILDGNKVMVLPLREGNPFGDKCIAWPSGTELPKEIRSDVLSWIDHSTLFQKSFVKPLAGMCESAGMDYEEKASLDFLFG
Procedure, shortened: as §1

Structure (SMILES): O=C(OC[C@H]1O[C@@H](OC(=O)c2cc(O)c(O)c(O)c2)[C@H](OC(=O)c2cc(O)c(O)c(O)c2)[C@@H](OC(=O)c2cc(O)c(O)c(O)c2)[C@@H]1OC(=O)c1cc(O)c(O)c(O)c1)c1cc(O)c(O)c(O)c1 [PGG, 1,2,3,4,6-penta-O-galloyl-β-D-glucose]
- pIC50 (Aminopeptidase N): 5.19
- pIC50 (human pol η): 7.35 to 7.52
- effect on pol η activity (human pol η; 100 and 1,000 nM PGG, Fig. 1C): significantly inhibit
- effect on Klenow fragment of E. coli pol I activity [1]: not influenced
- pIC50 (HCV NS3 protease): 5.80
- effect on T7 RNA polymerase activity (T7 RNA polymerase): did not suppress
- effect on cauliflower pol α activity (cauliflower pol α): not influenced
- pIC50 (mouse pol ι): 7.35 to 7.52
- effect on pol ι activity (mouse pol ι; 100 and 1,000 nM PGG, Fig. 1C): significantly inhibit
- pIC50 [2]: 4.14
- Mode of Inhibition, 5-alpha-Reductase, NADPH [3]: competitive inhibitor; also recorded: Competitive for NADPH
- Mode of Inhibition, 5-alpha-Reductase, testosterone [3]: non-competitive inhibitor; also recorded: Non-competitive for testosterone
- pIC50 ([3]; read-out: IC50, 5-alpha-Reductase): 5.11
- pKi ([3]; read-out: Ki, 5-alpha-Reductase, NADPH, competitive for NADPH): 6.32
- effect on pol δ activity (human pol δ; 100 and 1,000 nM PGG, Fig. 1C): significantly inhibit
- pIC50 (human pol δ; IC50, pol δ, range stated for replicative pols (α, δ and ε) together): > 7.00 and 7.18 to 7.89
- Mode of Inhibition, H^+, K^+- ATPase (H^+, K^+- ATPase): Non-competitive for K^+
- pIC50 (H^+, K^+- ATPase; read-out: IC50, H^+, K^+- ATPase): 6.78
- effect on human topoisomerase II activity (human topoisomerase II): did not suppress
- effect on pol λ activity [4]: not affected; also recorded: not sensitive
- effect on Taq pol activity (Taq pol): not influenced
- effect on mouse IMP dehydrogenase (type II) activity [5]: did not suppress
- effect on human telomerase activity (human telomerase): did not suppress
- effect on T4 pol activity (T4 pol): not influenced
